The structures appear in SMILES notation.

We go through 13 molecules from ChEMBL document CHEMBL1811799, “Jatrophane diterpenes from Euphorbia esula as antiproliferative agents and potent chemosensitizers to overcome multidrug resistance” (J Nat Prod, 2011).

Data set [1] deals with Ishikawa. Nature of the data set: Antiproliferative activity against human Ishikawa cells assessed as growth inhibition at 30 ug/mL after 72 hrs by MTT assay. The format is functional. As to conditions: read-out: GI. Summed up: (§1)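 MTT assay on human HeLa, Ishikawa and MCF7 cells seeded at 5000/well and left to attach overnight. Medium was then replaced with medium containing test substances (DMSO stocks, final DMSO up to 0.3%). After 72 h, MTT was added for 4 h, formazan was dissolved in DMSO and absorbance read at 545 nm. Untreated cells served as negative control and cisplatin as positive control. Two plates were run, each with at least five parallel wells.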

In data set [2] the test system is HeLa. Nature of the data set: Antiproliferative activity against human HeLa cells assessed as growth inhibition at 10 ug/mL after 72 hrs by MTT assay. Format: functional. As to conditions: read-out: GI. Put shortly: as §1
A general note: Formazan colour is commonly taken as a measure of viable cells.

The subject of data set [3] is MCF7. Kind of data set: Antiproliferative activity against human MCF7 cells assessed as growth inhibition at 10 ug/mL after 72 hrs by MTT assay. The format is functional. The conditions noted are these: MCF7, 72 h, read-out: GI. Summed up: as §1
For data set [4], the system named is HeLa. Kind of data set: Antiproliferative activity against human HeLa cells assessed as growth inhibition at 30 ug/mL after 72 hrs by MTT assay. The format is functional. The conditions noted are these: read-out: GI. Put shortly:
as §1

For data set [5], the system named is MCF7. Nature of the data set: Antiproliferative activity against human MCF7 cells assessed as growth inhibition at 30 ug/mL after 72 hrs by MTT assay. The conditions noted are these: MCF7, 72 h, read-out: GI. The format is functional. Put shortly:
as §1

The target of data set [6] is T1, ATP-dependent translocase ABCB1 (Homo sapiens, UniProt P08183). Kind of data set: Inhibition of MDR1-mediated rhodamine 123 uptake expressed in mouse L5178Y cells transfected with pHa MDR1/A assessed as fluorescence activity ratio at 4 ug/mL by flow cytometry relative to untreated control. Format: cell-based. Summed up:
(§2)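 Mouse L5178 lymphoma cells transfected with pHa MDR1/A retrovirus were kept under 60 ng/mL colchicine, alongside L5178Y parent cells, in McCoy's 5A medium with 10% horse serum. Cells at 2×10^6/mL in serum-free medium were preincubated with compound (4.0 or 40.0 μg/mL, in DMSO) for 10 min at room temperature. Rhodamine 123 was then added (5.2 μM final) for 20 min at 37 °C, and cells were washed and measured by flow cytometry. R compares treated versus untreated MDR cells relative to parental cells. Verapamil served as positive control.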
On the technique in general: Flow cytometry measures light scatter and fluorescence of single cells or particles in a stream.

The target in data set [7] is T1, ATP-dependent translocase ABCB1. Kind of data set: Inhibition of MDR1-mediated rhodamine 123 uptake expressed in mouse L5178Y cells transfected with pHa MDR1/A assessed as fluorescence activity ratio at 40 ug/mL by flow cytometry relative to untreated control. The format is cell-based. Summed up:
as §2

Data set [8] concerns Ishikawa. Kind of data set: Antiproliferative activity against human Ishikawa cells assessed as growth inhibition at 10 ug/mL after 72 hrs by MTT assay. As to conditions: read-out: GI. The format is functional. Summed up: as §1

T1 sequence (P08183 whole entry): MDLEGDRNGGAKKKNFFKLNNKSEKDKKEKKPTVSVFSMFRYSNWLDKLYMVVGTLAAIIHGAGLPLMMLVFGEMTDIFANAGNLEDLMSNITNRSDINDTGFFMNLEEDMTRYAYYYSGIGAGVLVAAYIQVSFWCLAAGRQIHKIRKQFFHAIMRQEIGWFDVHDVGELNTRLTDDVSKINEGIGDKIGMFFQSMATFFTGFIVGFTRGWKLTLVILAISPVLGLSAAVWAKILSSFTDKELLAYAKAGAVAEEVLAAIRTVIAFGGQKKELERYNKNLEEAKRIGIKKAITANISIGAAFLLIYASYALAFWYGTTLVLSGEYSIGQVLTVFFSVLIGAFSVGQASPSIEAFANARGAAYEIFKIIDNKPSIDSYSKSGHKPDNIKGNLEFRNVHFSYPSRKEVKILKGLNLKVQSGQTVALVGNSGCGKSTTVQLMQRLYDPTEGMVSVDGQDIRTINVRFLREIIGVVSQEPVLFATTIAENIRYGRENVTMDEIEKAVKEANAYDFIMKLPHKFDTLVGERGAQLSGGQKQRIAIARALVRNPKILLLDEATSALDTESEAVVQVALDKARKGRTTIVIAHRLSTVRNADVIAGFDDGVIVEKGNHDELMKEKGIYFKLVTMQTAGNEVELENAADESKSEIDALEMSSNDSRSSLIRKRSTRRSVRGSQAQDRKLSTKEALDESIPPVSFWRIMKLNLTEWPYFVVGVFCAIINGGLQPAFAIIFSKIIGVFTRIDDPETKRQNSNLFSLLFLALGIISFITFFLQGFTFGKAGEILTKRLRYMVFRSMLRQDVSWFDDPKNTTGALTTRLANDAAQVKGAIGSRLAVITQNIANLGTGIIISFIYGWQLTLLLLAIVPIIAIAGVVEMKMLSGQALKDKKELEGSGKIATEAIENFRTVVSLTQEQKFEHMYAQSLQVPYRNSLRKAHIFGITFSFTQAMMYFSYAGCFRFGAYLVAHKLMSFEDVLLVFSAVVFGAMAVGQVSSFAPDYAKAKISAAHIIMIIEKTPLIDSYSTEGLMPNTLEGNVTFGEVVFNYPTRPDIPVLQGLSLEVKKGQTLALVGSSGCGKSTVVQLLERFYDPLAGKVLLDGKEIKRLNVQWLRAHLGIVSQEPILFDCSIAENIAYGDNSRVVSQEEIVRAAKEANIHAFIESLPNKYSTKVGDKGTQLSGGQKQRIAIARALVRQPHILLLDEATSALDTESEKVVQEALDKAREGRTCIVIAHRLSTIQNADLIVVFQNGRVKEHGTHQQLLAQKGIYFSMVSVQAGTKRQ

With `C=C1[C@H](OC(=O)C(C)C)[C@@H](OC(C)=O)[C@@H](OC(C)=O)C(C)(C)[C@@H]2O[C@](O)([C@H](C)[C@@H]2OC(C)=O)[C@@]2(OC(C)=O)C[C@@](C)(OC(C)=O)[C@H](OC(C)=O)[C@@H]2[C@H]1OC(C)=O`, the values for the inhibition of growth at 30 µg/mL in the data set on Ishikawa [1], in the data set on HeLa [4] and with MCF7 [5] were 17.7%, 17.8% and 11.4%, respectively. The inhibition of growth at 10 µg/mL in the data set with HeLa [2] was 10.6%; with MCF7 [3], 9.8%; in the data set on Ishikawa [8] it was 12%. Moreover, the Ratio turned out to be 1.4 in data set [6] and 1 in data set [7].
In the case of `C=C1[C@H](OC(=O)C(C)C)CC(=O)C(C)(C)/C=C/[C@@H](C)C(=O)[C@@]2(OC(C)=O)C[C@H](C)[C@H](OC(C)=O)[C@@H]2[C@H]1OC(C)=O`, the inhibition of growth at 30 µg/mL in the data set on Ishikawa [1] was 98.4%; with HeLa [4], 64.5%; in the data set on MCF7 [5], 81.4%. The inhibition of growth at 10 µg/mL in the data set with HeLa [2] stood at 19.1%; in the data set on MCF7 [3], 46.8%; with Ishikawa [8] it was 18.4%. Moreover, the Ratio in data set [6] came to 24.9; in data set [7], 52.5.
Take `C=C1[C@H](OC(=O)C(C)C)C[C@@H](OC(=O)c2cccnc2)C(C)(C)/C=C/[C@@H](C)C(=O)[C@@]2(OC(C)=O)C[C@@](C)(OC(C)=O)[C@H](OC(C)=O)[C@@H]2[C@H]1OC(C)=O`: the inhibition of growth at 30 µg/mL with Ishikawa [1] turned out to be 26.6%; in the data set on HeLa [4], 1.1%; in the data set on MCF7 [5], 16.7%. The inhibition of growth at 10 µg/mL is 6.4% in the data set with HeLa [2], 3.6% in the data set with MCF7 [3] and 17.5% in the data set on Ishikawa [8]. In addition, the figures for the Ratio in data set [6] and in data set [7] were 23.8 and 36.4, respectively.
On to `C=C1[C@H](OC(=O)C(C)C)C[C@@H](OC(=O)c2cccnc2)C(C)(C)/C=C/[C@@H](C)C(=O)[C@@]2(OC(C)=O)C[C@H](C)[C@H](OC(C)=O)[C@@H]2[C@H]1OC(C)=O`, for which the figures for the inhibition of growth at 30 µg/mL in the data set on Ishikawa [1], in the data set on HeLa [4] and in the data set on MCF7 [5] were 16.4%, 4.5% and 14.4%, respectively. The inhibition of growth at 10 µg/mL was 18.3% in the data set with HeLa [2], 18.5% in the data set with MCF7 [3] and 5.9% in the data set on Ishikawa [8]. For the same molecule, the Ratio is 16.6 in data set [6] and 119.9 in data set [7].
Take `C=C1[C@H](OC(C)=O)C[C@@H](OC(=O)c2cccnc2)C(C)(C)/C=C/[C@@H](C)C(=O)[C@@]2(OC(C)=O)C[C@@](C)(OC(C)=O)[C@H](OC(C)=O)[C@@H]2[C@H]1OC(C)=O`: the inhibition of growth at 30 µg/mL in the data set on Ishikawa [1] was found to be 13.9%; in the data set with HeLa [4] it was 17.9%; in the data set with MCF7 [5], 36.3%. The inhibition of growth at 10 µg/mL in the data set with HeLa [2] worked out at 13.9%; in the data set with MCF7 [3], 20.3%; in the data set with Ishikawa [8], 8.1%. Besides, the Ratio in data set [6] is recorded as 1.7; in data set [7], 2.3.
Take `CC(=O)O[C@H]1[C@H]2OC(=O)CC[C@](O)([C@@H]1OC(=O)C(C)C)[C@H](OC(C)=O)[C@H]1[C@@H](OC(C)=O)[C@](C)(OC(C)=O)C[C@]1(OC(C)=O)C(=O)[C@H](C)[C@H]1O[C@@H]1C2(C)C`: the results for the inhibition of growth at 30 µg/mL in the data set with Ishikawa [1], in the data set with HeLa [4] and in the data set with MCF7 [5] were 33%, 20.8% and 29.2%, respectively. Moreover, the inhibition of growth at 10 µg/mL with HeLa [2] was determined as 5.3%; with MCF7 [3] it was 24.8%; with Ishikawa [8] it was 31.5%. The Ratio in data set [6] is recorded as 5.9; in data set [7], 17.5.
With `C=C1[C@H](OC(=O)C(C)C)[C@@H](OC(C)=O)[C@@H](OC(C)=O)C(C)(C)/C=C/[C@@H](C)C(=O)[C@@]2(OC(C)=O)C[C@@](C)(OC(C)=O)[C@H](OC(C)=O)[C@@H]2[C@H]1OC(C)=O`, the inhibition of growth at 30 µg/mL in the data set with Ishikawa [1] is 17.1%; in the data set with HeLa [4] it was 10.9%; with MCF7 [5], 23.3%. Further, the inhibition of growth at 10 µg/mL came out at 2.9% in the data set on HeLa [2], 8.7% in the data set on MCF7 [3] and 21.4% in the data set with Ishikawa [8]. The values for the Ratio in data set [6] and in data set [7] were 5.5 and 14.8, respectively.
In the case of `C=C1[C@H](OC(C)=O)CC(=O)C(C)(C)/C=C/[C@@H](C)C(=O)[C@@]2(OC(C)=O)C[C@@](C)(OC(C)=O)[C@H](OC(C)=O)[C@@H]2[C@H]1OC(C)=O` [ESULATIN B], the inhibition of growth at 30 µg/mL in the data set on Ishikawa [1] was found to be 35%; with HeLa [4], 36.3%; with MCF7 [5], 43.3%. In addition, the inhibition of growth at 10 µg/mL in the data set with HeLa [2] was determined as 17.3%; in the data set on MCF7 [3] it was 29.9%; in the data set on Ishikawa [8], 11.6%. Moreover, the Ratio came to 2.6 in data set [6] and 7.8 in data set [7].
Take `C=C1[C@H](OC(C)=O)C[C@@H](OC(C)=O)C(C)(C)/C=C/[C@@H](C)C(=O)[C@@]2(OC(C)=O)C[C@@](C)(OC(C)=O)[C@H](OC(C)=O)[C@@H]2[C@H]1OC(C)=O` [ESULATIN D]: the inhibition of growth at 30 µg/mL turned out to be 29.9% with Ishikawa [1], 26.7% in the data set on HeLa [4] and 13.5% in the data set on MCF7 [5]. Besides, the inhibition of growth at 10 µg/mL with HeLa [2] was 11.4%; in the data set with MCF7 [3] it was 9.5%; with Ishikawa [8], 29.4%. For the same molecule, the Ratio in data set [6] is reported as 4.6; in data set [7], 15.2.
Turning to `C=C1/C=C\C(=O)C(C)(C)/C=C/[C@@H](C)C(=O)[C@@]2(OC(C)=O)C[C@@](C)(OC(C)=O)[C@H](OC(C)=O)[C@@H]2[C@H]1OC(C)=O` [ESULATIN E], the inhibition of growth at 30 µg/mL in the data set on Ishikawa [1] is 54.1%; in the data set with HeLa [4], 58.1%; in the data set with MCF7 [5], 61.4%. In addition, the inhibition of growth at 10 µg/mL in the data set on HeLa [2] is 19.5%; with MCF7 [3], 30.4%; in the data set on Ishikawa [8], 35.6%.
As to `C=C1[C@H](OC(C)=O)CC(=O)C(C)(C)/C=C/[C@@H](C)C(=O)[C@@]2(OC(C)=O)C[C@@](C)(OC(=O)c3ccccc3)[C@H](OC(C)=O)[C@@H]2[C@H]1OC(C)=O` [ESULATIN I], the inhibition of growth at 30 µg/mL came out at 29.4% in the data set on Ishikawa [1], 23.8% with HeLa [4] and 60.1% in the data set on MCF7 [5]. The values for the inhibition of growth at 10 µg/mL in the data set on HeLa [2], in the data set with MCF7 [3] and in the data set with Ishikawa [8] were 15.4%, 12.7% and 8%, respectively. For the same molecule, the Ratio is given as 3.9 in data set [6] and 19.9 in data set [7].
Turning to `C=C1[C@H](OC(C)=O)C[C@@H](OC(=O)c2cccnc2)C(C)(C)/C=C/[C@@H](C)C(=O)[C@@]2(OC(C)=O)C[C@@](C)(OC(=O)c3cccnc3)[C@H](OC(C)=O)[C@@H]2[C@H]1OC(C)=O` [ESULATIN K], the inhibition of growth at 30 µg/mL with Ishikawa [1] came out at 0.1%; in the data set with HeLa [4], 0.6%; in the data set with MCF7 [5] it was 21.3%. Also, the values for the inhibition of growth at 10 µg/mL with HeLa [2], in the data set on MCF7 [3] and in the data set with Ishikawa [8] were 0.5%, 1.3% and 7.5%, respectively. The values for the Ratio in data set [6] and in data set [7] were 7.2 and 19.8, respectively.
For the molecule `C=C1[C@H](OC(C)=O)C[C@@H](OC(=O)c2cccnc2)[C@](C)(OC(C)=O)C/C=C/[C@@H](C)C(=O)[C@@]2(OC(C)=O)C[C@@](C)(OC(=O)c3cccnc3)[C@H](OC(C)=O)[C@@H]2[C@H]1OC(C)=O` [EUPHOSALICIN], the inhibition of growth at 30 µg/mL was found to be 7.6% in the data set with Ishikawa [1], 18.1% in the data set on HeLa [4] and 20% in the data set with MCF7 [5]. The inhibition of growth at 10 µg/mL with HeLa [2] was 14.5%; in the data set with MCF7 [3], 6.3%; with Ishikawa [8], 0.9%. The figures for the Ratio in data set [6] and in data set [7] were 1.9 and 12.3, respectively.
